According to ChEMBL document CHEMBL1123589, “Phenylpiperazine-based radiopharmaceuticals for brain imaging. 3. Synthesis and evaluation of radioiodinated 1-alkyl-4-phenylpiperazines” (J Med Chem, 1987):

Columns and labels:
Conditions in all cases: in vivo
Rattus norvegicus [1] = assay: The biodistribution of the [125I]-labeled compound in rats after intravenous injection was evaluated in lung at 0.25 hrs; value ranges from 0.52-0.58 (ID.kg/g); type: ADME, organism-based
Summary of the method: (§1)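 Male Sprague-Dawley rats (250–300 g), under ether anesthesia, given 10–15 μCi of the NCA ¹²⁵I-labeled agent iv in 0.1 mL saline. Groups of N = 3 were killed at 0.25, 1 or 4 h. Blood and tissues were removed, weighed and counted in a γ-well scintillation counter. Values are mean % ID·kg/g (range).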

Rattus norvegicus [2] = assay: The biodistribution of the [125I]-labeled compound in rats after intravenous injection was evaluated in fat at 0.25 hr (ID. kg/g); type: ADME, organism-based, Adipose tissue
Summary of the method: (§2)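 Male Sprague-Dawley rats (250–300 g) under ether anesthesia were given an iv injection of no-carrier-added 125I-labelled agent (10–15 μCi in 0.1 mL saline). The agent was iodinated with chloramine-T in acetate buffer and purified by C-18 HPLC. Groups of N = 3 were killed at 0.25, 1 and 4 h. Blood and tissues were weighed and γ-counted. Values are % ID·kg/g, mean (range).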

Rattus norvegicus [3] = assay: The biodistribution of the [125I]-labeled compound in rats after intravenous injection was evaluated in fat at 4.00 hrs; value ranges from 0.07-0.09 (ID.kg/g); type: ADME, organism-based, Adipose tissue; summary of the method: as §2
Rattus norvegicus [4] = assay: The biodistribution of the [125I]-labeled compound in rats after intravenous injection was evaluated in kidney at 4.00 hrs; value ranges from 0.26-0.35 (ID.kg/g); type: ADME, organism-based; summary of the method: as §1
Rattus norvegicus [5] = assay: The biodistribution of the [125I]-labeled compound in rats after intravenous injection was evaluated in fat at 1.00 hrs; value ranges from 0.07-0.09 (ID.kg/g); type: ADME, organism-based, Adipose tissue; summary of the method: as §2
Rattus norvegicus [6] = assay: The biodistribution of the [125I]-labeled compound in rats after intravenous injection was evaluated in adrenal at 0.25 hrs; value ranges from 1.25-1.44 (ID.kg/g); type: ADME, organism-based; summary of the method: as §2
Rattus norvegicus [7] = assay: The biodistribution of the [125I]-labeled compound in rats after intravenous injection was evaluated in lung at 1.00 hrs; value ranges from 0.34-0.43 (ID.kg/g); type: ADME, organism-based; summary of the method: as §1
Rattus norvegicus [8] = assay: The biodistribution of the [125I]-labeled compound in rats after intravenous injection was evaluated in thyroid at 4.00 hrs; value ranges from 14.14-15.81 (ID.kg/g); type: ADME, organism-based, Thyroid gland
Summary of the method: (§3)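 Male Sprague-Dawley rats (250–300 g) under ether anesthesia given iv 0.1 mL saline containing 10–15 μCi of NCA ¹²⁵I-labeled agent (chloramine-T iodination, HPLC-purified). Groups of 3 killed at 0.25, 1 and 4 h. Blood and tissues excised, weighed and γ-counted. Values are mean (range) of % injected dose × body mass (kg) per gram of tissue.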

Rattus norvegicus [9] = assay: The biodistribution of the [125I]-labeled compound in rats after intravenous injection was evaluated in brain at 4.00 hrs; value ranges from 0.04-0.05 (ID.kg/g); type: ADME, organism-based; summary of the method: as §2
Rattus norvegicus [10] = assay: The biodistribution of the [125I]-labeled compound in rats after intravenous injection was evaluated in muscle at 1.00 hrs; value ranges from 0.03-0.04 (ID.kg/g); type: ADME, organism-based, Muscle tissue; summary of the method: as §3
Rattus norvegicus [11] = assay: The biodistribution of the [125I]-labeled compound in rats after intravenous injection was evaluated in kidney at 0.25 hr; value ranges from 0.28-0.32 (ID.kg/g); type: ADME, organism-based; summary of the method: as §1
Rattus norvegicus [12] = assay: The biodistribution of the [125I]-labeled compound in rats after intravenous injection was evaluated in lung at 4.00 hrs (ID.kg/g); type: ADME, organism-based; summary of the method: as §1
Rattus norvegicus [13] = assay: The biodistribution of the [125I]-labeled compound in rats after intravenous injection was evaluated in adrenal at 4.00 hrs; value ranges from 0.20-0.32 (ID.kg/g); type: ADME, organism-based; summary of the method: as §2
Rattus norvegicus [14] = assay: The biodistribution of the [125I]-labeled compound in rats after intravenous injection was evaluated in brain at 0.25 hrs; value ranges from 0.23-0.25 (ID.kg/g); type: ADME, organism-based; summary of the method: as §2
Rattus norvegicus [15] = assay: The biodistribution of the [125I]-labeled compound in rats after intravenous injection was evaluated in thyroid at 0.25 hrs; value ranges from 1.31-2.46( ID.kg/g); type: ADME, organism-based, Thyroid gland; summary of the method: as §3
Rattus norvegicus [16] = assay: The biodistribution of the [125I]-labeled compound in rats after intravenous injection was evaluated in adrenal at 1.00 hrs; value ranges from 0.84-1.04 (ID.kg/g); type: ADME, organism-based; summary of the method: as §2
Rattus norvegicus [17] = assay: The biodistribution of the [125I]-labeled compound in rats after intravenous injection was evaluated in blood at 1.00 hrs (ID.kg/g); type: ADME, organism-based; summary of the method: as §2
Rattus norvegicus [18] = assay: The biodistribution of the [125I]-labeled compound in rats after intravenous injection was evaluated in blood at 0.25 hrs (ID.kg/g); type: ADME, organism-based; summary of the method: as §2
Rattus norvegicus [19] = assay: The biodistribution of the [125I]-labeled compound in rats after intravenous injection was evaluated in blood at 4.00 hrs; value ranges from […]-0.09 (ID.kg/g); type: ADME, organism-based; summary of the method: as §2
Rattus norvegicus [20] = assay: The biodistribution of the [125I]-labeled compound in rats after intravenous injection was evaluated in liver at 0.25 hr; value ranges from 0.69-1.03 (ID.kg/g); type: ADME, organism-based; summary of the method: as §1
Rattus norvegicus [21] = assay: The biodistribution of the [125I]-labeled compound in rats after intravenous injection was evaluated in heart at 0.25 hrs (ID.kg/g); type: ADME, organism-based; summary of the method: as §2
Rattus norvegicus [22] = assay: The biodistribution of the [125I]-labeled compound in rats after intravenous injection was evaluated in liver at 1.00 hrs; value ranges from 0.54-0.58 (ID.kg/g); type: ADME, organism-based; summary of the method: as §1
Rattus norvegicus [23] = assay: The biodistribution of the [125I]-labeled compound in rats after intravenous injection was evaluated in thyroid at 1.00 hrs; value ranges from 2.56-3.24 (ID.kg/g); type: ADME, organism-based, Thyroid gland; summary of the method: as §3
Rattus norvegicus [24] = assay: The biodistribution of the [125I]-labeled compound in rats after intravenous injection was evaluated in kidney at 1.00 hrs; value ranges from 0.26-0.35 (ID.kg/g); type: ADME, organism-based; summary of the method: as §1
Rattus norvegicus [25] = assay: The biodistribution of the [125I]-labeled compound in rats after intravenous injection was evaluated in liver at 4.00 hrs; value ranges from 0.40-0.61 (ID.kg/g); type: ADME, organism-based; summary of the method: as §1
Rattus norvegicus [26] = assay: The biodistribution of the [125I]-labeled compound in rats after intravenous injection was evaluated in brain at 1.00 hrs; value ranges from 0.14-0.15 (ID.kg/g); type: ADME, organism-based; summary of the method: as §2
Rattus norvegicus [27] = assay: The biodistribution of the [125I]-labeled compound in rats after intravenous injection was evaluated in muscle at 4.00 hrs (ID.kg/g); type: ADME, organism-based, Muscle tissue; summary of the method: as §3
Rattus norvegicus [28] = assay: The biodistribution of the [125I]-labeled compound in rats after intravenous injection was evaluated in muscle at 0.25 hrs; value ranges from 0.03-0.04 (ID.kg/g); type: ADME, organism-based, Muscle tissue; summary of the method: as §3
Rattus norvegicus [29] = assay: The biodistribution of the [125I]-labeled compound in rats after intravenous injection was evaluated in heart at 4.00 hrs; value ranges from 0.04-0.06 (ID.kg/g); type: ADME, organism-based; summary of the method: as §1
Rattus norvegicus [30] = assay: The biodistribution of the [125I]-labeled compound in rats after intravenous injection was evaluated in heart at 1.00 hrs; value ranges from 0.08-0.09 (ID.kg/g); type: ADME, organism-based; summary of the method: as §2

CCN1CCN(c2ccc(I)cc2)CC1
Biodistribution (Rattus norvegicus [1]): 0.58%
Biodistribution (Rattus norvegicus [2]): 0.09 % ID·kg/g
Biodistribution (Rattus norvegicus [3]): 0.09%
Biodistribution (Rattus norvegicus [4]): 0.35%
Biodistribution (Rattus norvegicus [5]): 0.09%
Biodistribution (Rattus norvegicus [6]): 1.44%
Biodistribution (Rattus norvegicus [7]): 0.43%
Biodistribution (Rattus norvegicus [8]): 15.81%
Biodistribution (Rattus norvegicus [9]): 0.05%
Biodistribution (Rattus norvegicus [10]): 0.04%
Biodistribution (Rattus norvegicus [11]): 0.38%
Biodistribution (Rattus norvegicus [12]): 0.17%
Biodistribution (Rattus norvegicus [13]): 0.32%
Biodistribution (Rattus norvegicus [14]): 0.25%
Biodistribution (Rattus norvegicus [15]): 2.46%
Biodistribution (Rattus norvegicus [16]): 1.04%
Biodistribution (Rattus norvegicus [17]): 0.07 % ID·kg/g
Biodistribution (Rattus norvegicus [18]): 0.04 % ID·kg/g
Biodistribution (Rattus norvegicus [19]): 0.09%
Biodistribution (Rattus norvegicus [20]): 1.03%
Biodistribution (Rattus norvegicus [21]): 0.1%
Biodistribution (Rattus norvegicus [22]): 0.58%
Biodistribution (Rattus norvegicus [23]): 3.24%
Biodistribution (Rattus norvegicus [24]): 0.35%
Biodistribution (Rattus norvegicus [25]): 0.61%
Biodistribution (Rattus norvegicus [26]): 0.16%
Biodistribution (Rattus norvegicus [27]): 0.02 %ID·kg/g
Biodistribution (Rattus norvegicus [28]): 0.04%
Biodistribution (Rattus norvegicus [29]): 0.06%
Biodistribution (Rattus norvegicus [30]): 0.09%
